This is a sample that favours compounds with a hit; in the whole collection about 0.88% have one here.
CXCR6 block: CXCR6 receptor inhibitors, primary screen, cell-based, beta-arrestin, luminescence, CHO-K1 PathHunter, 1536-well. C-X-C chemokine receptor type 6 (Homo sapiens), O00574. inhibition, % at 20 µM. 360,000 compounds, 0.36% hits; in the data active means inhibition above about 34%, passing the limit was not always enough;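 further: antagonist mode with CXCL16 agonist at 10 nM final; 0% = 10 nM CXCL16 with DMSO and 100% = unstimulated wells without agonist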
CCR6 antagonist: CCR6 receptor antagonists, primary screen, cell-based, CHO-K1, luminescence, beta-arrestin, uHTS. C-C chemokine receptor type 6 (Homo sapiens), P51684. CHO-K1 CCR6 PathHunter beta-arrestin, CCL20-stimulated. inhibition, % at 20 µM. 340,000 compounds, 0.49% hits;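 active means compounds whose inhibition of the agonist-driven luminescence signal at 20 µM reaches about 50%, limit read from the data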;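 further: cells stimulated with CCL20 at 14 nM final; plate controls were DMSO with CCL20 for no effect and DMSO without agonist for full effect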
Target sequence (P51684 whole entry, looked up): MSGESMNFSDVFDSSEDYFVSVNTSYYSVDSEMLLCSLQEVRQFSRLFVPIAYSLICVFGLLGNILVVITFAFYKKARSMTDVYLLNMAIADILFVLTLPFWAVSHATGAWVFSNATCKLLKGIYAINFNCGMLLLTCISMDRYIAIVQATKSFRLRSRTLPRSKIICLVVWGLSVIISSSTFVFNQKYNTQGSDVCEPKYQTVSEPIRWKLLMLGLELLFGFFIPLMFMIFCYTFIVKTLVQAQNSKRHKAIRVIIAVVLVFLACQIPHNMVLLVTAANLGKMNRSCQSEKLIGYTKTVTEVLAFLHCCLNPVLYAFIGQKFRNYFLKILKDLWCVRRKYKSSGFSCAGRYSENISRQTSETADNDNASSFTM
APJ antag: antagonists of human apelin receptor APJ, primary screen, CHO-K1 cells, beta-arrestin complementation, luminescence; P35414; inhibition, % at 20 µM; 330,000 compounds, 0.32% hits;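 active means inhibition above about 40% at 20 µM, limit read from the data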;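 further: cells challenged with 10 nM apelin-13 agonist together with compound; plate controls were apelin-13 plus DMSO wells for no effect and DMSO wells lacking apelin-13 for full effect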
PKA-R1A act: activators of PKA-R1A holoenzyme, primary screen, biochemical, fluorescence polarization, Cy5-IP20, bovine R1A, mouse PKAc; cAMP-dependent protein kinase type I-alpha regulatory subunit (Bos taurus) + …; PKA-R1A dissociation; scaled: DMSO 0%, 113 µM cGMP 100%; activation, % at 11.4 µM; 340,000 compounds, 0.083% hits;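 active means percent activation above the mean of all tested compounds plus 3 SD, cut at about 19% in these data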;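 further: higher means more PKAc released from R1A so a rise in polarization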
APJ agonist: agonists of human apelin receptor APJ, primary screen, CHO-K1 cells, PathHunter beta-arrestin, luminescence; P35414; 0% DMSO wells, 100% apelin; activation, % at 20 µM; 330,000 compounds, 0.11% hits;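 active means activation more than six SD over the plate average, tested at 20 µM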;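 further: 0% = DMSO alone and 100% = apelin-13 at 10 nM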
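Test system – PathHunter CHO-K1 APJ (AGTRL-1) beta-arrestin reporter cells · Input – 1000 cells/well · Compound – single test compound dose, 20 µM final, 1% DMSO · Times – compound stimulation 90 min at 25 °C, detection 60 min · Technique – beta-gal luminescence · Read-out basis – APJ–arrestin association signal · Control set – negative DMSO alone, positive Apelin-13 at 10 nM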
PKA-R2B act: activators of PKA-R2B holoenzyme, primary screen, biochemical, fluorescence polarization, Cy5-IP20, human; PKA-R2B holoenzyme dissociation; R2B truncated from residue 108, S112A mutant; 0% DMSO only, 100% 113 µM cGMP; cAMP-dependent protein kinase catalytic subunit beta (Homo sapiens) + cAMP-dependent …; activation, % at 11.4 µM; 340,000 compounds, 0.079% hits;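 active means activation above a cutoff set at the mean over all compounds plus 3 SD, cut at about 18% in these data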;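 further: higher means more holoenzyme dissociation and a rise in polarization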
CXCR6 antag conf: CXCR6 receptor antagonists, confirmation, cell-based, single concentration, beta-arrestin, luminescence. shares compounds with CXCR6 block. CHO-K1 CXCR6 PathHunter beta-arrestin. inhibition, % at 20 µM. 700 compounds, 65% hits;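 active means mean inhibition over four retests above 40%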;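 further: receptor stimulated with 10 nM CXCL16 agonist; beta-galactosidase fragment complementation upon beta-arrestin recruitment to receptor; plate controls were CXCL16 plus DMSO for no effect and DMSO without CXCL16 for full effect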
* marks the source's active call; other numbers are inactive results; . = no result given.

SMILES	CXCR6 block	CCR6 antagonist	APJ antag	PKA-R1A act	APJ agonist	PKA-R2B act	CXCR6 antag conf
O=C(CCCN1C(=O)c2ccccc2C1=O)Nc1ccccc1C(=O)N1CCOCC1	66*	34	11	-14	1	3	10
CCOC(=O)c1ccc(NC(=O)c2ccccc2[N+](=O)[O-])cc1	2	1	23	1	-4	-3	.
CC(C)(C)N(Cc1ccccc1)C(=O)COC(=O)CCN1C(=O)C2CC=CCC2C1=O (stereo not given)	4	-6	-5	-1	6	-10	.
CC1Oc2ccccc2N(CC(=O)NCCCN2CCOCC2)C1=O (stereo not given)	-1	-1	0	-1	-2	-3	.
O=C(CSC1=NCCS1)NC(NC(=O)CSC1=NCCS1)c1ccccc1	0	2	7	-8	-3	0	.
CCOc1ccc2[nH]c(C)c(CN3CCCCCC3)c(=O)c2c1	1	11	12	-13	-2	-4	.
O=C(Nc1ccccc1)c1ccc(Nc2c([N+](=O)[O-])cc([N+](=O)[O-])c3ccccc23)cc1	56*	84*	75*	-1	-10	-4	67*
Oc1ccc(Cl)cc1C1=NNC(c2cccs2)C1 (stereo not given)	12	23	10	8	-1	-2	.
Cc1ccc(NC(=O)c2cc(NC(=O)c3ccco3)ccc2N2CCOCC2)cc1	8	24	5	-7	-2	-7	.
COc1ccc(N(CC(=O)NC2CCCC2)S(=O)(=O)c2c(C)[nH]c(=O)[nH]c2=O)cc1	35*	7	-61	-2	-3	2	8
Cc1cc(O)c(-c2cc(O)c(C)cc2O)cc1O	64*	.	0	2	10	7	80*
C=CC[C@H](CC(=O)N(CCO)Cc1ccccc1)C(=O)N[C@H](COC(=O)[C@H](CC=C)CC(=O)OC(C)(C)C)Cc1ccccc1	42*	29	8	-3	-3	-19	25
Cc1cc2nc(N3C(=O)CNC3=S)sc2cc1C	50*	.	22	0	-3	-7	61*
CCOC(=O)CS(=O)(=O)c1nc(-c2ccccc2)cc(C(F)(F)F)n1	51*	23	30	-4	-4	-9	44*
C/C(CCC(C)C)=N\NC(=S)NCc1ccccc1	40*	40	38	-15	-4	-14	30
NNC(=S)Nc1ccc(C(F)(F)F)cc1Cl	47*	31	-12	-1	1	-6	7
CC(=O)NCCNC(=O)Cn1nnc(-c2ccccc2)c1COc1ccc2ccccc2c1	0	.	.	.	.	.	.
O=C1C=CC(=O)N1CCNc1ncc(C(F)(F)F)cc1Cl	97*	.	-12	2	-1	-10	77*
C=C1C(=O)OC2C1CCC(C)=C1C(=O)C3OC3(C)C12 (stereo not given)	47*	48	.	11	.	6	59*
CC1(C)Oc2ccc3ccc(=O)oc3c2/C(=C/NCCN/C=C2\C(=O)C(C)(C)Oc3ccc4ccc(=O)oc4c32)C1=O	.	.	9	.	1	.	.
Cc1ccc(/C=C/c2ccc3cccc(O)c3n2)s1	36*	52*	-23	1	1	5	38
COC(=O)c1ccc(C(=O)OC)c(-n2c(=O)c3ccccc3c3ccccc3c2=O)c1	40*	57*	18	8	-3	-14	40
COc1ccc(-c2cc(=O)n(-c3ccc([N+](=O)[O-])cc3)[nH]2)cc1	41*	38	29	-3	-5	-13	14
CC(=O)Nc1nc2ccccc2n1Cc1ccccc1Cl	18	34	2	1	-1	1	.
CC(C)[C@H](NC(=O)OC(C)(C)C)c1nnc(S(=O)(=O)Cc2c(F)cccc2Cl)o1	63*	63*	27	-8	5	-3	61*
SMILES	CXCR6 block	CCR6 antagonist	APJ antag	PKA-R1A act	APJ agonist	PKA-R2B act	CXCR6 antag conf
CC1(C(=O)Nc2cccc3c2CCCC3)CCN1C(=O)CCC1CCCC1 (stereo not given)	-8	.	.	.	.	.	.
CCc1ccc(S(=O)(=O)/N=C2\C=CC(=O)c3ccccc32)cc1	.	.	-33	.	5	.	.
CCc1nc2c(OCCC3CCCCC3)cccn2c1N(C)C(=O)c1cccs1	47*	.	.	.	.	.	39
CCOC(=O)C1=C(N)N(c2ccccc2Oc2ccccc2)C(=O)C1	30	12	9	-7	0	-6	.
Cc1nn(-c2nc3ccccc3[nH]2)c(N)c1-c1ccccc1	49*	.	19	-6	-7	2	53*
COc1ccc(N2CCN(C(=S)NC(=O)c3cccs3)CC2)c([N+](=O)[O-])c1	22	45	16	-3	-3	-4	.
N#C/C(=C(/O)c1ccc(Br)s1)c1nc2ccccc2[nH]1	3	13	13	10	-4	6	.
COc1ccc(-c2oc3c(c2C#CC(C)(C)O)C(OC)CCC3)cc1 (stereo not given)	6	.	.	.	.	.	.
CC(C)=CCSc1nnc([C@@H](NC(=O)OC(C)(C)C)C(C)C)o1	6	20	12	7	-2	-4	.
CCCCn1c(N)c(N(CCOC)C(=O)CN2C(=O)C3CCCCC3C2=O)c(=O)[nH]c1=O (stereo not given)	-3	-1	6	-4	-2	-3	.
COc1cc(/C=C/C(=O)O)ccc1O	-5	8	4	-3	-2	8	.
COc1ccc(C(=O)Nc2nc(C)cc(C)n2)cc1[N+](=O)[O-]	-10	11	-6	2	-4	0	.
CCCNC(=O)C1(C)CCCN(Cc2cc(-c3ccccc3)nn2C)C1 (stereo not given)	6	.	.	.	.	.	.
COC(=O)c1ccc(/C=C(\C#N)C(=O)NC(C)c2ccccc2)cc1 (stereo not given)	40*	53*	12	-4	10	-6	55*
C=CS(=O)(=O)c1ccc(Oc2ccc(S(=O)(=O)C=C)cc2)cc1	64*	74*	39	-7	0	-6	66*
CCc1nc2c(OCC(=O)C(C)(C)C)cccn2c1N(C)C(=O)C(C)C	4	.	.	.	.	.	.
CC(=O)OC1CCC2(C)C(CCC3C4CC=C(C(C)=O)C4(C)OC(=O)CC32)C1 (stereo not given)	50*	.	.	-10	.	-6	46*
COc1ccc2nc(C)cc(Nc3ccc(C)cc3)c2c1	58*	12	4	-4	-2	-4	1
CCN(CC)S(=O)(=O)c1ccc2oc(SCC(=O)NC3CC3)nc2c1	0	-1	-14	-4	3	-2	.

Screening results: PubChem, several laboratories
